The values below come from ChEMBL document CHEMBL3046416, “Differential susceptibility to glyphosate among the Conyza weed species in Spain” (J Agric Food Chem, 2010).

Data set [1] concerns Conyza bonariensis. Description: Herbicidal activity against Conyza bonariensis (hairy fleabane) at flowering stage (BBHC55) assessed as growth inhibition measured after 21 days. The format is functional. A digest of the protocol:
(§1)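 Glyphosate-susceptible plants were grown in a growth chamber (28/18 °C day/night, 16 h photoperiod, 80% RH). Commercial glyphosate was sprayed from 50 cm in a laboratory spray chamber at rosette (BBCH 14-15), or, for C. bonariensis only, also at bolting (BBCH 32) or flowering (BBCH 55). Shoot fresh weight was taken 21 d later as % of untreated. Five replications of three plants each. ED50 came from a log-logistic regression of pooled data.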

Data set [2] concerns Leaf. As to the kind of experiment: Drug absorption in Conyza bonariensis (hairy fleabane) assessed as translocation in treated leaf at […] measured after 96 hr by liquid scintillation spectrometry. Conditions: other. The format is ADME. The method in brief:
(§2)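 Glyphosate-susceptible plants were grown in pots in a growth chamber (28/18 °C, 16 h photoperiod). They were treated with commercial glyphosate spiked with [14C]glyphosate (0.417 kBq μL-1; 1 g ai L-1, i.e. 200 g ai ha-1 in 200 L). Plants were harvested 96 h after treatment. Unabsorbed label was rinsed from the treated leaf with water-acetone (1:1). Plants were split into treated leaf, rest of shoot and root, and the rinsate was counted by liquid scintillation.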

For data set [3], the system named is Root. Description: Drug absorption in Conyza sumatrensis (tall fleabane) assessed as translocation in root at […] measured after 96 hr by liquid scintillation spectrometry. The data set is classed as ADME. A digest of the protocol:
as §2

The test system of data set [4] is Conyza sumatrensis. As to the kind of experiment: Herbicidal activity against Conyza sumatrensis ( tall fleabane) at rosette stage (BBHC14 to 15) assessed as growth inhibition measured after 21 days. The format is functional. A digest of the protocol:
as §1

The subject of data set [5] is Leaf. As to the kind of experiment: Drug absorption in Conyza canadensis (horseweed) assessed as translocation in treated leaf at […] measured after 96 hr by liquid scintillation spectrometry. Conditions: erigeron canadensis, other. The format is ADME. A digest of the protocol: as §2
The test system of data set [6] is Erigeron canadensis. Description: Drug absorption in Conyza canadensis (horseweed) assessed as translocation in rest of plant at […] measured after 96 hr by liquid scintillation spectrometry. Conditions: in vivo. The data set is classed as ADME, organism-based. A digest of the protocol:
as §2

Data set [7] deals with Conyza bonariensis. Description: Herbicidal activity against Conyza bonariensis (hairy fleabane) at bolting stage (BBHC32) assessed as growth inhibition measured after 21 days. The format is functional. A digest of the protocol: as §1
Data set [8] relates to Conyza bonariensis. As to the kind of experiment: Drug absorption in Conyza bonariensis (hairy fleabane) assessed as translocation in rest of plant at […] measured after 96 hr by liquid scintillation spectrometry. The format is ADME, organism-based. The settings on record: in vivo. A digest of the protocol:
as §2

Data set [9] in a line: Ratio of ED50 for hairy fleabane Conyza bonariensis to ED50 for tall fleabane Conyza sumatrensis. The format is functional.
Data set [10] is described as follows: Ratio of ED50 for hairy fleabane Conyza canadensis to ED50 for tall fleabane Conyza sumatrensis. The data set is classed as functional.
The test system of data set [11] is Root. As to the kind of experiment: Drug absorption in Conyza canadensis (horseweed) assessed as translocation in root at […] measured after 96 hr by liquid scintillation spectrometry. The format is ADME. Conditions: erigeron canadensis. A digest of the protocol: as §2
Data set [12] has as its system Root. Description: Drug absorption in Conyza bonariensis (hairy fleabane) assessed as translocation in root at […] measured after 96 hr by liquid scintillation spectrometry. The format is ADME. A digest of the protocol: as §2
Data set [13] concerns Leaf. Description: Drug absorption in Conyza sumatrensis (tall fleabane) assessed as translocation in treated leaf at […] measured after 96 hr by liquid scintillation spectrometry. The data set is classed as ADME. Conditions: topical_or_ocular. The method in brief:
as §2

For data set [14], the system named is Conyza bonariensis. As to the kind of experiment: Herbicidal activity against Conyza bonariensis (hairy fleabane) at rosette stage (BBHC14 to 15) assessed as growth inhibition measured after 21 days. The data set is classed as functional. A digest of the protocol:
as §1

Data set [15] has as its system Conyza sumatrensis. As to the kind of experiment: Drug absorption in Conyza sumatrensis (tall fleabane) assessed as translocation in rest of plant at […] measured after 96 hr by liquid scintillation spectrometry. The data set is classed as ADME, organism-based. Conditions: in vivo. A digest of the protocol: as §2
Data set [16] has as its system Erigeron canadensis. Description: Herbicidal activity against Conyza canadensis (horseweed) at rosette stage (BBHC14 to 15) assessed as growth inhibition measured after 21 days. The format is functional. The method in brief:
as §1

On to `O=C(O)CNCP(=O)(O)O` [GLYPHOSATE], for which the ED50 with Conyza bonariensis [1] came out at 117.5 gAi/ha; with Conyza sumatrensis [4], 2.9 gAi/ha; with Conyza bonariensis [7] it was 86.6 gAi/ha; in the data set with Conyza bonariensis [14] it was 15.7 gAi/ha; with Erigeron canadensis [16] it was 34.9 gAi/ha. The Drug transport with Leaf [2] was 85.2%; in the data set with Root [3], 11.6%; in the data set with Leaf [5], 93%; with Erigeron canadensis [6] it was 4%; in the data set on Conyza bonariensis [8] it was 6.4%; in the data set with Root [11] it was 2.8%. For the same compound, the Drug transport is 8.3% with Root [12], 82.4% in the data set on Leaf [13] and 5.9% with Conyza sumatrensis [15]. Moreover, the figures for the Ratio ED50 in [9] and in [10] were 5.4 and 12, respectively.
